Values after ≈ are worked out from the molar mass of the structure shown. Active and inactive are the calls of the source. The rule behind the calls is not given here.
Tests used:
[1] = Cytotoxic activity against mouse RAW264.7 cells assessed as reduction in cell viability incubated for 48 hrs by […] based assay
Method in brief: (§1)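 RAW264.7 or THP-1 cells were grown in RPMI-1640 with 10% FBS and seeded at 10^5 cells/mL. Compound was two-fold serially diluted from a 50 mg/mL stock, with a solvent-control row. Plates were held 48 h at 37 °C in 5% CO2. Wells were washed twice with PBS, with centrifugation between washes for THP-1, then given fresh RPMI plus 0.01% […]. After overnight incubation, fluorescence was read at 560/590 nm and GIC50 derived.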

[2] = Cytotoxic activity against human THP1 cells assessed as reduction in cell viability incubated for 48 hrs by […] based assay; parameters: species or system THP-1; details: THP1 cells; method in brief: as §1
[3] = test system: Mycobacterium tuberculosis; assay: Antimycobacterial activity against Mycobacterium tuberculosis H37Rv ATTC 27294 assessed as inhibition of mycobacterial growth incubated for 7 days; format: functional; details: H37Rv ATTC 27294, 168 h
Method in brief: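 MIC by HT-SPOTi on Middlebrook 7H10 agar with 0.05% (v/v) glycerol and 10% (v/v) OADC in 96-well format. Compounds dissolved at 50 mg/mL (stock), two-fold serial dilutions, final 500-0.5 µg/mL. Each well spotted with 2 µL early-to-midlog culture (2x10^3 CFU), incubated at 37 °C until distinct spots in control wells. DMSO-only and isoniazid controls; triplicate.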

[4] = test system: Mycolicibacterium aurum; assay: Inhibition of multidrug resistance efflux pump in Mycobacterium aurum ATCC 23366 assessed as inhibition of ethidium bromide efflux by measuring relative fluorescence units for ethidium bromide accumulation at 1/4 times MIC incubated for 60 mins by fluorimetric assay
Method in brief: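 Whole-cell efflux assay: early-log cells (OD600 ~0.8) adjusted to OD600 0.4, washed into PBS; 4-6x10^7 bacteria/mL with 0.4% glucose, 0.5 mg/L ethidium bromide substrate and compound at 1/4x MIC. Fluorescence ex 544/em 590 nm at 37 °C every minute for 60 min; accumulation scored 0-4 by relative fluorescence bands. Verapamil positive, PBS negative control.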

[5] = test system: Mycobacterium tuberculosis; assay: Antimycobacterial activity against Mycobacterium tuberculosis mc'2-7000x assessed as inhibition of mycobacterial growth; format: functional
[6] = test system: Mycolicibacterium smegmatis; assay: Antimycobacterial activity against Mycobacterium smegmatis str. MC2 155 ATCC 700084 assessed as inhibition of mycobacterial growth incubated for 24 hrs by MABA method; format: functional; details: MC2 155 ATCC 700084, 24 h
[7] = test system: Mycolicibacterium aurum; assay: Antimycobacterial activity against Mycobacterium aurum ATCC 23366 assessed as inhibition of mycobacterial growth at 500 ug/ml incubated for 4 days; format: functional, organism-based
Method in brief: (§2)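 HT-SPOTi agar dilution: two-fold serial dilutions of compound were mixed into Middlebrook 7H10 agar with 0.05% glycerol and 10% OADC, giving a final range of 500–0.5 µg/mL. Each well was spotted with 2x10^3 CFU of early-to-mid-log culture. Plates were incubated at 35 or 37 °C until spots appeared in control wells. Controls were DMSO-only and isoniazid. The MIC was read, in triplicate.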

[8] = Selectivity index, ratio of GIC50 for cytotoxicity against human THP1 cells to MIC for Mycobacterium tuberculosis H37Rv ATTC 27294; format: toxicity, cell-based, THP-1; details: read-out: Selectivity Index
Method in brief: (§3)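 SI = GIC50 / H37Rv MIC (agar spot assay). GIC50 from cells in RPMI-1640 + 10% FBS, 37 °C, 5% CO2; 10^5 cells/mL added to two-fold compound dilutions from 50 mg/mL stock, solvent control row. 48 h exposure, washes (THP-1 centrifuged), fresh medium plus 0.01% […], overnight; fluorescence ex 560/em 590 nm.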

[9] = test system: Mycolicibacterium aurum; assay: Antimycobacterial activity against Mycobacterium aurum ATCC 23366 assessed as inhibition of mycobacterial growth incubated for 4 days; format: functional; method in brief: as §2
[10] = Selectivity index, ratio of GIC50 for cytotoxicity against mouse RAW264.7 cells to MIC for Mycobacterium tuberculosis H37Rv ATTC 27294; format: toxicity, cell-based; details: read-out: Selectivity Index; method in brief: as §3

Structure (SMILES) | GI50 at 48 h [1] [µg/mL] | GI50 at 48 h [2] [µg/mL] | MIC [3] [µg/mL] | Activity [4] [RFU] | MIC [5] [µg/mL] | MIC [6] [µg/mL] | growth inhibition (GI) [7] | selectivity ratio [8] | MIC [9] | MIC ([9]; ATCC 23366, 96 h) [µg/mL] | selectivity ratio [10]
Cc1cc(/C=N\OCc2ccccc2)c(C)n1-c1ccc(Cl)cc1 | 128 (≈ 378 µM) | 500 (≈ 1480 µM) | > 125 | 1 | > 64 | > 64 | inactive | < 4 | inactive | – | –
Cc1c(CNCc2ccccc2)cc(-c2ccc(Cl)cc2)n1-c1ccc(Cl)cc1 | – | 99 (≈ 235 µM) | – | 1 | 16 (≈ 38 µM) | 8 (≈ 19 µM) | – | 6.1 | – | 1 (≈ 2.37 µM) | –
Cc1ccc(CNCc2cc(C)n(-c3ccc(Cl)cc3)c2C)cc1 | 0.1 (≈ 0.295 µM) | 6.1 (≈ 18 µM) | 1 (≈ 2.95 µM) | 2 | 2 (≈ 5.9 µM) | 8 (≈ 23.6 µM) | – | 6.1 | – | 1.9 (≈ 5.61 µM) | 0.1
Cc1c(CN2CCN(C3C4CC5CC(C4)CC3C5)CC2)cc(-c2ccc(Cl)cc2)n1-c1ccc(Cl)cc1 (stereo not drawn) | 95 (≈ 178 µM) | 500 (≈ 935 µM) | 62 (≈ 116 µM) | 0 | > 64 | > 64 | – | 8.1 | inactive | – | 1.5
Cc1cc(CN2CCN(C3CCCCC3)CC2)c(C)n1-c1ccc(Cl)cc1 | 5.5 (≈ 14.2 µM) | 16 (≈ 41.5 µM) | 3.9 (≈ 10.1 µM) | 4 | 8 (≈ 20.7 µM) | 27 (≈ 70 µM) | – | 4.1 | – | 31 (≈ 80.3 µM) | 1.4
Cc1cc(CN2CCN(C3C4CC5CC(C4)CC3C5)CC2)c(C)n1-c1ccc(Cl)cc1 (stereo not drawn) | 5.7 (≈ 13 µM) | 32 (≈ 73 µM) | 7.8 (≈ 17.8 µM) | 1 | 3.3 (≈ 7.53 µM) | 8 (≈ 18.3 µM) | – | 4.1 | – | 7.8 (≈ 17.8 µM) | 0.7
Cc1cc(CN2CCN(C34CC5CC(CC(C5)C3)C4)CC2)c(C)n1-c1ccc(Cl)cc1 | 0.1 (≈ 0.228 µM) | 16 (≈ 36.5 µM) | 16 (≈ 36.5 µM) | 4 | 8 (≈ 18.3 µM) | 8 (≈ 18.3 µM) | – | 1 | – | 16 (≈ 36.5 µM) | 0.006
Cc1c(CNC2CCCCC2)cc(-c2ccc(Cl)cc2)n1-c1ccc(Cl)cc1 | – | 3.9 (≈ 9.43 µM) | – | 2 | 8 (≈ 19.4 µM) | 4 (≈ 9.68 µM) | – | 0.5 | – | 1 (≈ 2.42 µM) | –
Cc1c(CN2CCN(c3ccccc3)CC2)cc(-c2ccc(Cl)cc2)n1-c1ccc(Cl)cc1 | 175 (≈ 367 µM) | 294 (≈ 617 µM) | 1.9 (≈ 3.99 µM) | 2 | 1 (≈ 2.1 µM) | > 64 | – | 155 | inactive | – | 92
Cc1cc(CN2CCN(C3C[C@@H]4CC[C@H]3C4)CC2)c(C)n1-c1ccc(Cl)cc1 (mixture of isomers) | 5.6 | 16 | 1.9 | 1 | 2 | 27 | – | 8.4 | – | 16 | 2.9
Cc1c(CN2CCN(C3CC4CCC3C4)CC2)cc(-c2ccc(Cl)cc2)n1-c1ccc(Cl)cc1 (mixture of isomers) | – | 429 | – | – | 64 | 64 | – | 6.7 | – | 250 | –
Cc1cc(CNCc2ccccc2)c(C)n1-c1ccc(F)cc1 | 5.6 (≈ 18.2 µM) | 28 (≈ 90.8 µM) | 1 (≈ 3.24 µM) | 1 | 4 (≈ 13 µM) | 16 (≈ 51.9 µM) | – | 28 | – | 7.8 (≈ 25.3 µM) | 5.6
Cc1cc(CNCCc2ccccc2)c(C)n1-c1ccc(Cl)cc1 | 9.9 (≈ 29.2 µM) | 7.3 (≈ 21.5 µM) | 1 (≈ 2.95 µM) | 2 | 4 (≈ 11.8 µM) | 32 (≈ 94.4 µM) | – | 7.3 | – | 16 (≈ 47.2 µM) | 10
Cc1c(CN2CCN(c3ccccc3)CC2)c(CN2CCN(c3ccccc3)CC2)c(C)n1-c1ccc(Cl)cc1 | 500 (≈ 902 µM) | 113 (≈ 204 µM) | 31 (≈ 55.9 µM) | 2 | > 64 | > 64 | – | 3.6 | – | 250 (≈ 451 µM) | 16
Cc1cc(CN2CCN(c3ccccc3)CC2)c(C)n1-c1ccc(Cl)cc1 | 33 (≈ 86.9 µM) | 25 (≈ 65.8 µM) | 7.8 (≈ 20.5 µM) | 1 | 32 (≈ 84.2 µM) | 32 (≈ 84.2 µM) | – | 3.2 | – | 31 (≈ 81.6 µM) | 4.2
Cc1cc(CNCc2ccc(Cl)cc2)c(C)n1-c1ccc(Cl)cc1 | 0.1 (≈ 0.278 µM) | 18 (≈ 50.1 µM) | 16 (≈ 44.5 µM) | 2 | 2 (≈ 5.57 µM) | 4 (≈ 11.1 µM) | – | 1.1 | – | 1.9 (≈ 5.29 µM) | 0.006
Cc1cc(CNCc2ccccc2)c(C)n1-c1ccc(Cl)cc1 | 5.5 (≈ 16.9 µM) | 7.2 (≈ 22.2 µM) | 0.5 (≈ 1.54 µM) | 2 | 0.5 (≈ 1.54 µM) | 4 (≈ 12.3 µM) | – | 14 | – | 1.9 (≈ 5.85 µM) | 11
Cc1c(CN2CCN(C)CC2)cc(-c2ccc(Cl)cc2)n1-c1ccc(Cl)cc1 | 19 (≈ 45.9 µM) | 3.23 (≈ 7.8 µM) | 1 (≈ 2.41 µM) | 2 | 8 (≈ 19.3 µM) | 25 (≈ 60.3 µM) | – | 3.23 | – | 16 (≈ 38.6 µM) | 19
Cc1cc(CN2CCN(C3C4CC5CC(C4)CC3C5)CC2)c(C)n1-c1ccccc1F (stereo not drawn) | 11 (≈ 26.1 µM) | 26 (≈ 61.7 µM) | 3.9 (≈ 9.25 µM) | 1 | 1 (≈ 2.37 µM) | 13 (≈ 30.8 µM) | – | 6.7 | – | 250 (≈ 593 µM) | 2.8
Cc1c(CN2CCN(C34CC5CC(CC(C5)C3)C4)CC2)cc(-c2ccc(Cl)cc2)n1-c1ccc(Cl)cc1 | 23 (≈ 43 µM) | 35 (≈ 65.5 µM) | 7.8 (≈ 14.6 µM) | 3 | 0.5 (≈ 0.935 µM) | 3.3 (≈ 6.17 µM) | – | 4.5 | – | 62 (≈ 116 µM) | 2.9
Cc1cc(CNC2C3CC4CC(C3)CC2C4)c(C)n1-c1ccc(Cl)cc1 (stereo not drawn) | 19 (≈ 51.5 µM) | 15 (≈ 40.7 µM) | 1.9 (≈ 5.15 µM) | 1 | 1 (≈ 2.71 µM) | 16 (≈ 43.4 µM) | – | 7.8 | – | 62 (≈ 168 µM) | 10
Cc1cc(CNCc2ccc(F)cc2)c(C)n1-c1ccc(Cl)cc1 | 26 (≈ 75.8 µM) | 8.4 (≈ 24.5 µM) | > 125 | 1 | 0.7 (≈ 2.04 µM) | 2 (≈ 5.83 µM) | – | – | – | 1.9 (≈ 5.54 µM) | –
Cc1cccc(-n2c(C)cc(CN3CCN(C4C5CC6CC(C5)CC4C6)CC3)c2C)c1 (stereo not drawn) | 22 (≈ 52.7 µM) | 37 (≈ 88.6 µM) | 16 (≈ 38.3 µM) | 2 | 32 (≈ 76.6 µM) | 64 (≈ 153 µM) | – | 2.3 | – | 500 (≈ 1200 µM) | 1.4
Cc1cc(CNC2CCCCC2)c(C)n1-c1ccc(Cl)cc1 | 10 (≈ 31.6 µM) | 7.4 (≈ 23.4 µM) | 0.2 (≈ 0.631 µM) | 2 | 0.5 (≈ 1.58 µM) | 8 (≈ 25.2 µM) | – | 37 | – | 7.8 (≈ 24.6 µM) | 50
Cc1cc(CN2CCN(C3C4CC5CC(C4)CC3C5)CC2)c(C)n1-c1ccc(C(C)C)cc1 (stereo not drawn) | 92 (≈ 206 µM) | 72 (≈ 162 µM) | 16 (≈ 35.9 µM) | 3 | 3.3 (≈ 7.4 µM) | 21 (≈ 47.1 µM) | – | 4.5 | – | 500 (≈ 1120 µM) | 5.7

— ChEMBL document CHEMBL3797154, “Design and Synthesis of 1-((1,5-Bis(4-chlorophenyl)-2-methyl-1H-pyrrol-3-yl)methyl)-4-methylpiperazine (BM212) and N-Adamantan-2-yl-N'-((E)-3,7-dimethylocta-2,6-dienyl)ethane-1,2-diamine (SQ109) Pyrrole Hybrid Derivatives: Discovery of Potent Antitubercular Agents Effective against …” (J Med Chem, 2016)
